# Experimental data taken from ChEMBL document CHEMBL2169820, “Synthesis and biological activities of polyquinoline derivatives: new Bcl-2 family protein modulators” (Eur J Med Chem, 2012).
# Activity calls are given as the source filed them. The rule behind the calls is not given here.
# What was measured:
# Bcl-2-like protein 1 [1] = biological target: T1, Bcl-2-like protein 1 (Homo sapiens, UniProt Q07817); experiment: Inhibition of Bcl-XL-mediated cell death reduction expressed in serum starved mouse 3T3 cells assessed as residual cell viability at 5 uM incubated for 96 hrs by propidium iodide staining based FACS method; details: NIH3T3
# T1 sequence (Q07817 whole entry): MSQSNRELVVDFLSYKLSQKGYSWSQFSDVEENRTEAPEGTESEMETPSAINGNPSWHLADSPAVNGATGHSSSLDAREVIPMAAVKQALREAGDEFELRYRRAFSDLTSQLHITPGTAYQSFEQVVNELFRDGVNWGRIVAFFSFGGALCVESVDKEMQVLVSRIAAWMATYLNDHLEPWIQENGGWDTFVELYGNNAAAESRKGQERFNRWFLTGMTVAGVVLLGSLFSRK
# In short: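 3T3 cells infected with pMig-hBcl-xL vector to overexpress human Bcl-xL, maintained in DMEM/10% FBS. Compound 5 µM given under serum starvation; % residual viability scored at 96 h by propidium iodide staining and FACS.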
# Bcl-2-related protein A1 = biological target: T2, Bcl-2-related protein A1 (Homo sapiens, UniProt Q16548); experiment: Inhibition of GST-tagged recombinant Bfl1 interaction with biotinylated Bim peptide by ELISA based competitive binding assay
# T2 sequence (Q16548 whole entry): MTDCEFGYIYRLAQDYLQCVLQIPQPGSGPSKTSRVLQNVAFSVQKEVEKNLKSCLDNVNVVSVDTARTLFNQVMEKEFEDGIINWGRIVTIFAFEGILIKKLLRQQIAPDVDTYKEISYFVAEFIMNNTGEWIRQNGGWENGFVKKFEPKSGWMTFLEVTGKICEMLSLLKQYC
# In short: (§1)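 Plates coated with anti-GST antibody (1 µg/mL, overnight, 4 °C), blocked in PBS/1% BSA. GST-tagged Bcl-xL, Bcl-2, Bfl-1 or Mcl-1 (10 ng/mL) bound 2 h, RT. Compound added for 1 h, then biotinylated Bim peptide (1 nM) for 1 h. HRP-streptavidin detection, acid stop, OD 450 nm; EC50 derived.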
# [2] = biological target: Induced myeloid leukemia cell differentiation protein Mcl-1 (Homo sapiens, UniProt Q07820); experiment: Inhibition of GST-tagged recombinant Mcl1 interaction with biotinylated Bim peptide by ELISA based competitive binding assay; in short: as §1
# Induced myeloid leukemia cell differentiation protein Mcl-1, sequence (Q07820 whole entry): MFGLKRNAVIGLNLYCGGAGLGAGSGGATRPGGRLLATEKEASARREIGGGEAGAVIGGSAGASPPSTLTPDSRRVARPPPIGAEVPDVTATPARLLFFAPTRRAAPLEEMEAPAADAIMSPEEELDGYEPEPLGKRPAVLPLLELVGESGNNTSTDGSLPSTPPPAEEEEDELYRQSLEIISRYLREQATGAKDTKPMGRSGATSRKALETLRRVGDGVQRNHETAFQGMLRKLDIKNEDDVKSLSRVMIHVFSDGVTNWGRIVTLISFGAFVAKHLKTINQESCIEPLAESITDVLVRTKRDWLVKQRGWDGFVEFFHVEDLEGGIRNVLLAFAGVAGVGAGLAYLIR
# [3] = biological target: Apoptosis regulator Bcl-2 (Homo sapiens, UniProt P10415); experiment: Inhibition of GST-tagged recombinant Bcl2 interaction with biotinylated Bim peptide by ELISA based competitive binding assay; in short: as §1
# Apoptosis regulator Bcl-2, sequence (P10415 whole entry): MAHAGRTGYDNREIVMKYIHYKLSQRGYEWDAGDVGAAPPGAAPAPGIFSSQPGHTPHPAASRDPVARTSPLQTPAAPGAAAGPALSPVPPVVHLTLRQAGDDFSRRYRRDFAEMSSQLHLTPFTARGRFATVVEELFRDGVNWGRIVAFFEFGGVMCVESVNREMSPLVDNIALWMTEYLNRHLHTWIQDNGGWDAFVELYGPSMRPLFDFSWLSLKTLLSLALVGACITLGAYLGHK
# Bcl-2-like protein 1 [4] = biological target: T1, Bcl-2-like protein 1; experiment: Inhibition of GST-tagged recombinant Bcl-XL interaction with biotinylated Bim peptide by ELISA based competitive binding assay; in short: as §1
# MEF [5] = experiment: Induction of cell death in mouse MEF cells containing Bax/Bak double knock out at 10 uM by Annexin V and propidium iodide staining based FACS method; type: functional
# In short: (§2)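 Wild-type and DKO MEFs kept in DMEM with 10% FBS, 2 mM glutamine, 10 mM Hepes and gentamicin. Cultured in medium alone or with compound, staurosporine 1 µM as reference. Viability read by flow cytometry; mean ± SEM of 3 independent experiments.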
# RS4-11 [6] = experiment: Induction of apoptosis in human RS4:11 cells at 10 uM incubated for 24 hrs by Annexin V and propidium iodide staining based FACS method; type: functional, cell-based
# In short: (§3)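 Tumour lines grown in RPMI with 10% FBS, 2 mM glutamine, 10 mM Hepes and gentamicin; PBMC from healthy donors, purified on Ficoll gradient, same medium. Cells exposed 24 h, then Annexin V/propidium iodide labelling and flow cytometry. Specific viability = (% viable treated × 100)/% viable untreated.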
# IM-9 [7] = experiment: Induction of apoptosis in human IM9 cells at 10 uM incubated for 24 hrs by Annexin V and propidium iodide staining based FACS method; type: functional, cell-based; in short: as §3
# BP3 [8] = experiment: Induction of apoptosis in human BP3 cells at 10 uM incubated for 24 hrs by Annexin V and propidium iodide staining based FACS method; type: functional, cell-based; in short: as §3
# MEF [9] = experiment: Induction of cell death in mouse MEF cells containing Bax/Bak double knock out at 1.25 to 10 uM by Annexin V and propidium iodide staining based FACS method; type: functional; in short: as §2
# PBMC = experiment: Induction of apoptosis in human PBMCs at 5 or 10 uM incubated for 24 hrs by Annexin V and propidium iodide staining based FACS method; type: cell-based; in short: as §3
# MEF [10] = experiment: Induction of cell death in mouse MEF cells containing Bax/Bak double knock out at 1 uM by Annexin V and propidium iodide staining based FACS method; type: functional
# In short: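 Wild-type and Bax/Bak double-knockout MEFs were grown in DMEM with 10% FBS, 2 mM glutamine, 10 mM Hepes and gentamicin. They were treated for 24 h and stained with propidium iodide, with or without Annexin V, then analysed by flow cytometry. Data are mean ± SEM of 3 independent experiments.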
# RS4-11 [11] = experiment: Induction of apoptosis in human RS4:11 cells at 5 uM incubated for 24 hrs by Annexin V and propidium iodide staining based FACS method; type: functional, cell-based
# In short: (§4)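 Cells grown in RPMI with 10% FBS, 2 mM glutamine, 10 mM Hepes and gentamicin. Exposed to compound for 24 h, then labelled with Annexin V and propidium iodide and read by flow cytometry. Specific viability = (% viable treated × 100)/% viable untreated.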
# IM-9 [12] = experiment: Induction of apoptosis in human IM9 cells at 5 uM incubated for 24 hrs by Annexin V and propidium iodide staining based FACS method; type: functional, cell-based; in short: as §4
# BP3 [13] = experiment: Induction of apoptosis in human BP3 cells at 5 uM incubated for 24 hrs by Annexin V and propidium iodide staining based FACS method; type: functional, cell-based; in short: as §4
compound,measurement,setting,value
CCCOc1ccc2c(C(C)C)cc(-c3cc4ccccc4nc3N3CCCC3)cc2n1,Activity,Bcl-2-like protein 1 [1],84.4%
CCCOc1nc2cc(-c3cc4ccccc4nc3N3CCCC3)cc(C(C)C)c2cc1-c1cc(C(C)C)c2ccc(OCC)nc2c1,Activity,Bcl-2-like protein 1 [1],94.5%
CCCOc1nc2ccccc2cc1-c1cc(C(C)C)c2cc(-c3cc(C(C)C)c4ccc(N5CCOCC5)nc4c3)c(OCCC)nc2c1,Activity,Bcl-2-like protein 1 [1],92.9%
CCCOc1nc2ccccc2cc1-c1cc(C(C)C)c2cc(-c3cc(C(C)C)c4ccc(N5CCCC5)nc4c3)c(OCCC)nc2c1,Activity,Bcl-2-like protein 1 [1],94.6%
CCOc1nc2cc(-c3cc4ccccc4nc3N3CCOCC3)cc(C(C)C)c2cc1-c1cc(C(C)C)c2ccc(N3CCOCC3)nc2c1,Activity,Bcl-2-like protein 1 [1],96.5%
CCCOc1nc2cc(-c3cc4ccccc4nc3N3CCCC3)cc(C(C)C)c2cc1-c1cc(C(C)C)c2ccc(N3CCOCC3)nc2c1,Activity,Bcl-2-like protein 1 [1],96.5%
CCCOc1ccc2c(C(C)C)cc(-c3cc4c(C(C)C)cc(-c5cc6ccccc6nc5N5CCCC5)cc4nc3OCCC)cc2n1,Activity,Bcl-2-like protein 1 [1],92.8%
CCCOc1nc2cc(-c3cc4ccccc4nc3N3CCOCC3)cc(C(C)C)c2cc1-c1cc(C(C)C)c2ccc(OCC)nc2c1,Activity,Bcl-2-like protein 1 [1],95.2%
CC(C)c1cc(-c2cc3ccccc3nc2N2CCOCC2)cc2nc(N3CCOCC3)ccc12,Activity,Bcl-2-like protein 1 [1],67.9%
COC1=CC(c2cc3ccccc3[nH]2)=N/C1=C\c1[nH]c(C)cc1C [OBATOCLAX],EC50,Bcl-2-related protein A1,0.6 µM
same,EC50,[2],500 nM
same,EC50,[3],0.3 µM
same,EC50,Bcl-2-like protein 1 [4],0.9 µM
same,Activity,MEF [5],inactive
same,Activity,RS4-11 [6],Active
same,Activity,IM-9 [7],Active
same,Activity,BP3 [8],Active
CCOc1nc2cc(-c3cc4ccccc4nc3N3CCCC3)cc(C(C)C)c2cc1-c1cc(C(C)C)c2ccc(N3CCOCC3)nc2c1,Activity,Bcl-2-like protein 1 [1],91%
CCCOc1nc2cc(-c3cc4ccccc4nc3N3CCOCC3)cc(C(C)C)c2cc1-c1cc(C(C)C)c2ccc(N3CCCC3)nc2c1,Activity,Bcl-2-like protein 1 [1],93.4%
CCOc1nc2cccc(C(C)C)c2cc1-c1cc(C(C)C)c2ccc(N3CCCC3)nc2c1,Activity,Bcl-2-like protein 1 [1],91.6%
CCOc1ccc2c(C(C)C)cc(-c3cc4ccccc4nc3N3CCCC3)cc2n1,EC50,Bcl-2-related protein A1,25.5 µM
same,EC50,[2],2100 nM
same,EC50,[3],3.5 µM
same,EC50,Bcl-2-like protein 1 [4],6.2 µM
same,Activity,MEF [9],inactive
same,Activity,PBMC,Non-toxic
same,Activity,RS4-11 [6],Active
same,Activity,IM-9 [7],Active
same,Activity,BP3 [8],inactive
same,Activity,Bcl-2-like protein 1 [1],0.42%
CCOc1nc2cc(-c3cc4ccccc4nc3N3CCCC3)cc(C(C)C)c2cc1-c1cc(C(C)C)c2ccc(N3CCCC3)nc2c1,Activity,Bcl-2-like protein 1 [1],95.1%
CC(C)c1cc(-c2cc3ccccc3nc2N2CCCC2)cc2nc(N3CCCC3)ccc12,EC50,Bcl-2-related protein A1,21.5 µM
same,EC50,[2],2300 nM
same,EC50,[3],1.4 µM
same,EC50,Bcl-2-like protein 1 [4],> 100 µM
same,Activity,RS4-11 [6],inactive
same,Activity,IM-9 [7],inactive
same,Activity,BP3 [8],inactive
same,Activity,Bcl-2-like protein 1 [1],4.37%
CCCOc1ccc2c(C(C)C)cc(-c3cc4c(C(C)C)cc(-c5cc6ccccc6nc5N5CCOCC5)cc4nc3OCCC)cc2n1,Activity,Bcl-2-like protein 1 [1],92.3%
CCOc1nc2cc(-c3cc4ccccc4nc3N3CCOCC3)cc(C(C)C)c2cc1-c1cc(C(C)C)c2ccc(N3CCCC3)nc2c1,Activity,Bcl-2-like protein 1 [1],92.2%
CC(C)=CCC[C@]1(C)C=Cc2c(O)c3c(c(CC=C(C)C)c2O1)O[C@]12C(=C[C@@H]4C[C@H]1C(C)(C)O[C@@]2(C/C=C(/C)C(=O)O)C4=O)C3=O,Activity,MEF [10],Active
same,Activity,RS4-11 [11],inactive
same,Activity,IM-9 [12],inactive
same,Activity,BP3 [13],inactive
CCOc1nc2ccccc2cc1-c1cc(C(C)C)c2cc(-c3cc(C(C)C)c4ccc(N5CCOCC5)nc4c3)c(OCC)nc2c1,Activity,Bcl-2-like protein 1 [1],93.6%
CCCOc1nc2ccccc2cc1-c1cc(C(C)C)c2ccc(N3CCCC3)nc2c1,Activity,Bcl-2-like protein 1 [1],86.8%
CCOc1nc2ccccc2cc1-c1cc(C(C)C)c2cc(-c3cc(C(C)C)c4ccc(N5CCCC5)nc4c3)c(OCC)nc2c1,Activity,Bcl-2-like protein 1 [1],92.3%
CCCOc1nc2cc(-c3cc4ccccc4nc3N3CCOCC3)cc(C(C)C)c2cc1-c1cc(C(C)C)c2ccc(N3CCOCC3)nc2c1,Activity,Bcl-2-like protein 1 [1],81.6%
CN[C@@H]1C[C@H]2O[C@@](C)([C@@H]1OC)n1c3ccccc3c3c4c(c5c6ccccc6n2c5c31)C(=O)NC4,Activity,MEF [10],Active
CCCOc1ccc2c(C(C)C)cc(-c3cc4ccccc4nc3N3CCOCC3)cc2n1,EC50,Bcl-2-related protein A1,8.2 µM
same,EC50,[2],7900 nM
same,EC50,[3],9.2 µM
same,EC50,Bcl-2-like protein 1 [4],> 100 µM
same,Activity,BP3 [8],inactive
same,Activity,Bcl-2-like protein 1 [1],32.7%
CCCOc1ccc2c(C(C)C)cc(-c3cc4c(C(C)C)cc(-c5cc6ccccc6nc5N5CCCC5)cc4nc3OCC)cc2n1,Activity,Bcl-2-like protein 1 [1],96.4%
CCCOc1nc2cc(-c3cc4ccccc4nc3N3CCCC3)cc(C(C)C)c2cc1-c1cc(C(C)C)c2ccc(N3CCCC3)nc2c1,Activity,Bcl-2-like protein 1 [1],90.5%
CN(C)CC[C@H](CSc1ccccc1)Nc1ccc(S(=O)(=O)NC(=O)c2ccc(N3CCN(Cc4ccccc4-c4ccc(Cl)cc4)CC3)cc2)cc1[N+](=O)[O-],Activity,MEF [5],inactive
same,Activity,RS4-11 [6],Active
same,Activity,IM-9 [7],Active
same,Activity,BP3 [8],Active
CCOc1nc2cccc(C(C)C)c2cc1-c1cc(C(C)C)c2ccc(N3CCOCC3)nc2c1,Activity,Bcl-2-like protein 1 [1],70.3%
CCOc1ccc2c(C(C)C)cc(-c3cc4c(C(C)C)cc(-c5cc6ccccc6nc5N5CCCC5)cc4nc3OCC)cc2n1,Activity,Bcl-2-like protein 1 [1],95.3%
CCCOc1nc2ccccc2cc1-c1cc(C(C)C)c2ccc(N3CCOCC3)nc2c1,EC50,Bcl-2-related protein A1,17.8 µM
same,EC50,[2],11600 nM
same,EC50,[3],6.6 µM
same,EC50,Bcl-2-like protein 1 [4],> 100 µM
same,Activity,RS4-11 [6],inactive
same,Activity,IM-9 [7],inactive
same,Activity,BP3 [8],inactive
same,Activity,Bcl-2-like protein 1 [1],55.5%
CCOc1ccc2c(C(C)C)cc(-c3cc4ccccc4nc3N3CCOCC3)cc2n1,EC50,Bcl-2-related protein A1,24 µM
same,EC50,[2],3500 nM
same,EC50,[3],2.7 µM
same,EC50,Bcl-2-like protein 1 [4],14.6 µM
same,Activity,RS4-11 [6],inactive
same,Activity,IM-9 [7],inactive
same,Activity,BP3 [8],inactive
same,Activity,Bcl-2-like protein 1 [1],37.9%
